The source of these data is ChEMBL document CHEMBL2331216, “Synthesis and biological activities of a new class of heat shock protein 90 inhibitors, designed by energy-based pharmacophore virtual screening” (J Med Chem, 2013).

Active and inactive are the calls of the source.

For orientation: EC50 means the midpoint of the concentration-response curve. In general, GI50 refers to the concentration giving 50% growth inhibition.

Assay [1] concerns the target T1, Heat shock protein HSP90 (Homo sapiens, UniProt P07900+P08238). The experiment in a line: Inhibition of biotinylated geldanamycin binding to human recombinant Hsp90 ATP binding domain after 60 mins by fluorescence assay. Type of assay: protein assay.
The nature of assay [2]: Antiproliferative activity against human leukemia cells after 48 hrs by sulforhodamine B assay. Type of assay: functional. To be noted: Leukemia cell. The gist of the method:
(§1)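 Compounds run through the NCI DTP screen on its full human tumour cell line panels. Those that passed the selection criteria were tested twice in the five-dose concentration format. The MG_MID for each experiment is the arithmetic mean over all cell lines tested.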
A general note: In SRB staining, fixed cells bind dye roughly in proportion to their protein.

Assay [3] in a line: Antiproliferative activity against human breast cancer cells after 48 hrs by sulforhodamine B assay. The class given is functional. To be noted: Cancer cell lines. The essentials:
as §1

A short description of assay [4]: Antiproliferative activity against human CNS cancer cells after 48 hrs by sulforhodamine B assay. The class given is functional. To be noted: Cancer cell lines. The essentials:
as §1

Assay [5] is described as follows: Antiproliferative activity against human renal cancer cells after 48 hrs by sulforhodamine B assay. To be noted: Cancer cell lines. Type of assay: functional. The essentials: as §1
Assay [6] in a line: Antiproliferative activity against human melanoma cells after 48 hrs by sulforhodamine B assay. Type of assay: functional. To be noted: Melanoma cell. The essentials: as §1
The nature of assay [7]: Antiproliferative activity against human colon cancer cells after 48 hrs by sulforhodamine B assay. Type of assay: functional. To be noted: Cancer cell lines. The essentials:
as §1

The nature of assay [8]: Antiproliferative activity against human ovarian cancer cells after 48 hrs by sulforhodamine B assay. The class given is functional. To be noted: Cancer cell lines. The gist of the method: as §1
Assay [9] in a line: Antiproliferative activity against human prostate cancer cells after 48 hrs by sulforhodamine B assay. Type of assay: functional. To be noted: Cancer cell lines. The gist of the method: as §1
The nature of assay [10]: Antiproliferative activity against human non-small cell lung cancer cells after 48 hrs by sulforhodamine B assay. Type of assay: functional. To be noted: Cancer cell lines. The essentials: as §1
In assay [11] the test system is MCF7. Put plainly: Cell cycle arrest in human MCF7 cells assessed as decrease in G0/G1 phase cells at 0.548 uM after 24 hrs by propidium iodide staining-based FACS flow cytometric analysis (reference value: 65 %). Type of assay: functional. Further details: scale not given: the % may be the effect or the level left. The gist of the method:
(§2)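 Cells were collected and DNA stained with propidium iodide. Flow cytometry gave the cell cycle phase distribution against untreated controls. Values are mean ± SD of three independent experiments.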
A general note: A flow cytometer gives signals particle by particle.

For assay [12], the system named is MCF7. Put plainly: Cell cycle arrest in human MCF7 cells assessed as decrease in G0/G1 phase cells at 0.548 uM after 48 hrs by propidium iodide staining-based FACS flow cytometric analysis. Type of assay: functional. The essentials: as §2
For assay [13], the system named is MCF7. Put plainly: Cell cycle arrest in human MCF7 cells assessed as increase in G2/M phase cells at 0.548 uM after 24 hrs by propidium iodide staining-based FACS flow cytometric analysis (reference value: 24 %). The class given is functional. The essentials: as §2
Assay [14] concerns the target T1, Heat shock protein HSP90. The experiment in a line: Inhibition of Hsp90 in human MCF7 cells assessed as decrease in ErbB2 level at 0.5 to 2 fold GI50 after 24 hrs by Western blotting analysis. Type of assay: cell-based. The essentials:
(§3)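 Total cellular extracts were analysed by Western blot for Cdk4, c-Raf, ErbB2 and Hsp72, with β-actin as the loading control.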

Assay [15] addresses T1, Heat shock protein HSP90. Put plainly: Inhibition of Hsp90 in human MCF7 cells assessed as decrease in Cdk4 level after 24 hrs by Western blotting analysis. The class given is cell-based. The gist of the method: as §3
(In general: In western blotting, separated proteins are transferred to a membrane and probed.)

For another assay, the system named is SF-295. The experiment in a line: Antiproliferative activity against human SF295 cells after 48 hrs by sulforhodamine B assay. The class given is functional. To be noted: SF-295, 48 h. The essentials:
as §1

The test system of assay [16] is MCF7. The experiment in a line: Cell cycle arrest in human MCF7 cells assessed as accumulation at sub G0/G1 phase at 0.548 uM after 48 hrs by propidium iodide staining-based FACS flow cytometric analysis. The class given is functional. The gist of the method: as §2
The target in assay [17] is T1, Heat shock protein HSP90. Put plainly: Inhibition of Hsp90 in human MCF7 cells assessed as upregulation of Hsp72 at 0.5 to 2 fold GI50 after 24 hrs by Western blotting analysis. The class given is cell-based. The essentials:
as §3

Assay [18] has as its system MCF7. Put plainly: Cell cycle arrest in human MCF7 cells assessed as accumulation at G2/M phase after 24 hrs by propidium iodide staining-based FACS flow cytometric analysis. Type of assay: functional. The essentials:
as §2

The target in assay [19] is T1, Heat shock protein HSP90. The experiment in a line: Inhibition of Hsp90 in human MCF7 cells assessed as decrease in Cdk4 level at 0.5 to 2 fold GI50 after 24 hrs by Western blotting analysis. The class given is cell-based. The gist of the method:
as §3

Assay [20] deals with T1, Heat shock protein HSP90. The experiment in a line: Inhibition of Hsp90 in human MCF7 cells assessed as decrease in cRAF level after 24 hrs by Western blotting analysis. Type of assay: cell-based. The gist of the method: as §3
The subject of assay [21] is MCF7. The experiment in a line: Cell cycle arrest in human MCF7 cells assessed as decrease in S phase cells at 0.548 uM after 48 hrs by propidium iodide staining-based FACS flow cytometric analysis. Type of assay: functional. The essentials:
as §2

For assay [22], the target named is T1, Heat shock protein HSP90. The experiment in a line: Inhibition of Hsp90 in human MCF7 cells assessed as decrease in ErbB2 level after 24 hrs by Western blotting analysis. Type of assay: cell-based. The essentials:
as §3

The subject of the next assay is NCI-H522. The experiment in a line: Antiproliferative activity against human NCI-H522 cells after 48 hrs by sulforhodamine B assay. Type of assay: functional. To be noted: NCI-H522, 48 h. The essentials: as §1
In assay [23] the test system is MCF7. Put plainly: Cell cycle arrest in human MCF7 cells assessed as decrease in G2/M phase cells at 0.548 uM after 48 hrs by propidium iodide staining-based FACS flow cytometric analysis. Type of assay: functional. The essentials: as §2
The test system of assay [24] is MCF7. The experiment in a line: Cell cycle arrest in human MCF7 cells assessed as decrease in S phase cells at 0.548 uM after 24 hrs by propidium iodide staining-based FACS flow cytometric analysis (reference value: 11 %). The class given is functional. Further details: scale not given: the % may be the effect or the level left. The essentials: as §2
The target of assay [25] is T1, Heat shock protein HSP90. The experiment in a line: Inhibition of Hsp90 in human MCF7 cells assessed as decrease in cRAF level at 0.5 to 2 fold GI50 after 24 hrs by Western blotting analysis. Type of assay: cell-based. The essentials:
as §3

In assay [26] the test system is MCF7. Put plainly: Antitumor activity in human MCF7 cells assessed as induction of necrosis after 24 hrs by LDH assay. The class given is functional, cell-based.

For `CS(=O)(=O)Nc1cccc(-c2cc(-c3ccc(O)cc3)c(C#N)c(N)n2)c1`, at Heat shock protein HSP90 [1], the EC50 is on record as greater than 10000 nM.
Consider `CN(C)c1ccc(-c2cc(-c3cccc(NS(C)(=O)=O)c3)nc(N)c2C#N)cc1`, for which the GI50 in assay [2] was 40 nM; in [3], 100 nM; in assay [4] it was 40 nM; in assay [5], 50 nM; in assay [6], 60 nM; in [7] it was 40 nM. Moreover, the 50% growth inhibitory concentration (GI50) worked out at 80 nM in assay [8], 30 nM in assay [9] and 60 nM in assay [10]. In addition, the concentration for a half-maximal effect (EC50) at Heat shock protein HSP90 [1] is on record as 371 nM.
In the case of `CS(=O)(=O)Nc1cccc(-c2cc(-c3ccccc3Br)c(C#N)c(N)n2)c1`, the EC50 on Heat shock protein HSP90 [1] is reported as greater than 10000 nM.
On to `COc1cccc(-c2cc(-c3cccc(NS(C)(=O)=O)c3)nc(N)c2C#N)c1O`, for which the 50% growth inhibitory concentration (GI50) in assay [2] was determined as 140 nM; in [3], 260 nM; with SF-295 it was 43 nM; in assay [4] it was 160 nM; in assay [5] it was 290 nM; in [6], 120 nM. In addition, the GI50 was determined as 24 nM in the assay on NCI-H522; 150 nM in assay [7]; 210 nM in assay [8]; 130 nM in [9]; 250 nM in assay [10]. The Activity in the assay on MCF7 [11] is 40%; in the assay with MCF7 [13], 53%; in the assay on MCF7 [18], “Dose-dependent effect”; in the assay on MCF7 [24], 7%. For the same molecule, the outcome with MCF7 [12], in the assay on MCF7 [16], in the assay on MCF7 [21], in the assay with MCF7 [23] and in the assay on MCF7 [26] was Active. The inhibition result on Heat shock protein HSP90 [14], at Heat shock protein HSP90 [17], on Heat shock protein HSP90 [19] and at Heat shock protein HSP90 [25] was “Active” throughout. The inhibition result on Heat shock protein HSP90 [15], on Heat shock protein HSP90 [20] and at Heat shock protein HSP90 [22] was “Dose-dependent effect” in each case. Moreover, on Heat shock protein HSP90 [1], the concentration giving a half-maximal response (EC50) came out at 252 nM.
For the molecule `CS(=O)(=O)Nc1cccc(-c2cc(-c3ccccc3Cl)c(C#N)c(N)n2)c1`, the GI50 in [2] amounted to 580 nM; in assay [3] it was 460 nM; in assay [4], 510 nM; in assay [5], 660 nM; in [6], 660 nM; in assay [7], 550 nM. Moreover, the GI50 in assay [8] came to 980 nM; in assay [9] it was 780 nM; in assay [10], 1100 nM. The EC50 on Heat shock protein HSP90 [1] is on record as 950 nM.
Turning to `COc1ccc(-c2cc(-c3cccc(NS(C)(=O)=O)c3)nc(N)c2C#N)cc1OC`, the half-maximal effective concentration (EC50) at Heat shock protein HSP90 [1] is reported as 867 nM.
As to `COc1cccc(-c2cc(-c3cccc(NS(C)(=O)=O)c3)nc(N)c2C#N)c1`, the EC50 on Heat shock protein HSP90 [1] is greater than 10000 nM.
For `COc1ccc(-c2cc(-c3cccc(NS(C)(=O)=O)c3)nc(N)c2C#N)cc1`, the GI50 in assay [2] turned out to be 100 nM; in [3] it was 140 nM; in [4], 80 nM; in assay [5], 130 nM; in assay [6], 80 nM; in assay [7] it was 100 nM. In addition, the figures for the concentration for 50% growth inhibition (GI50) in assay [8], in assay [9] and in [10] were 220 nM, 130 nM and 130 nM, respectively. Besides, on Heat shock protein HSP90 [1], the EC50 came to 541 nM.
On to `CCN(CC)c1ccc(-c2cc(-c3cccc(NS(C)(=O)=O)c3)nc(N)c2C#N)cc1`, for which the EC50 on Heat shock protein HSP90 [1] is on record as 783 nM.
Still for that read-out and setting: as for `CS(=O)(=O)Nc1cccc(-c2cc(-c3cccc(F)c3)c(C#N)c(N)n2)c1`, the figure is greater than 10000 nM; as for `COc1ccccc1-c1cc(-c2cccc(NS(C)(=O)=O)c2)nc(N)c1C#N`, 634 nM.
